Source: PubChem BioAssay (several laboratories)
NR3A LBD binder: binders of NR3A ligand-binding domain, primary screen, biophysical, differential scanning fluorimetry, uHTS; Tm shift relative to glycine control, % at 25 µM; 340,000 tested, 2.5% active; Glutamate receptor ionotropic, NMDA 3A (GRIN3A) ligand-binding domain; NR3A LBD differential scanning fluorimetry, Tm shift; 0% = protein alone, 100% = glycine-bound protein;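 active = melting temperature shift of at least 10% of the positive control shift, at one fixed dose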
Arrestin-AP2 inh: inhibitors of beta-arrestin/AP2 binding, primary screen, biochemical, GPCR trafficking, flow cytometry | inhibition, % at 10 µM | FITC-arrestin peptide / GST-AP2 beads; AP2 beta2 appendage carries R879A mutation | beta-arrestin 1 C-terminal peptide binding to AP2 beta2-adaptin appendage (human) | 340,000 tested, 0.31% active;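 active = inhibition above a set limit, near 3 SD of compounds lacking own fluorescence, cut at about 54% in these data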
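system = GST-tagged AP2 beta2-adaptin appendage (R879A) on 4 µm glutathione beads | reagent = FITC-labelled arrestin peptide probe, 50 nM final | schedule = compound with beads 12 min RT, then probe 1 h RT | signal = HyperCyt-sampled flow cytometry, FL1 channel, ex 488/em 535 nm | read-out = percent response from loss of bead-bound FITC fluorescence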
H9c2 protect: cardioprotection against H2O2-induced cell death, primary screen, uHTS, H9c2 cells, ATPLite luminescence; H9c2 cardiomyocytes, H2O2 injury protection, 2 h; protection from H2O2 cell death, % at 20 µM; 360,000 tested, 0.63% active;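 active = compounds giving at least 50% protection of heart cells from peroxide-induced death in the single-dose screen, raw or plate-pattern-corrected value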
hiPSC survival: enhancers of single-cell hiPSC survival, primary screen, ATPlite luminescence. 100% = ROCK inhibitor wells, 0% = DMSO. survival enhancement, % at 20 µM. 360,000 tested, 0.044% active. AID 602274, 2012; in the data active = survival enhancement above about 18%;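 note: cells exposed to compounds for 16 hours before the ATP read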
SENP1 FRET inh: human SENP1 catalytic domain inhibitors, primary screen, biochemical, FRET, uHTS; Sentrin-specific protease 1 (Homo sapiens), Q9P0U3; recombinant SENP1 catalytic domain, CyPet-SUMO1-YPet FRET cleavage; inhibition, % at 10 µM; 360,000 tested, 0.21% active;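 active = inhibition at least 30% at 10 µM, raw YFP signal under a set limit, fluorescence ratio 0.5 to 1.5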
Target sequence (Q9P0U3 419-644 limits assumed): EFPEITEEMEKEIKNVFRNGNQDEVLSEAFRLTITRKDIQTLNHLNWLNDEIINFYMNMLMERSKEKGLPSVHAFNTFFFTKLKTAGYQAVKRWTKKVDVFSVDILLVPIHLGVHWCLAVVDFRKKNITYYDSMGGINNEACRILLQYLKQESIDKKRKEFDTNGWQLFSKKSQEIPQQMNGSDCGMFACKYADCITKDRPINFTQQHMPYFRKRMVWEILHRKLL
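Test system: hSENP1 catalytic domain, recombinant; Amount: 20 pM final SENP1 enzyme; Medium: Tris pH 8 buffer plus EDTA, NaCl, BME, BSA, NP40, catalase; Schedule: 50 min enzyme reaction, room temperature, light-protected; Technique: FRET fluorescence in CFP and YFP emission channels; Controls: no-enzyme wells low, DMSO-plus-enzyme wells high control.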
FAS-TE inh: FAS thioesterase domain inhibitors, primary screen, biochemical, fluorescence intensity, uHTS | inhibition, % at 15 µM | 360,000 tested, 0.67% active | AID 602261, 2012 | Fatty acid synthase (Homo sapiens), P49327 | recombinant FAS-TE, OMFH fluorogenic substrate, fluorescence endpoint;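 active = compounds whose normalised, plate-corrected inhibition of enzyme fluorescence in the single-dose primary screen is 50% or more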
A number is an active result; . = inactive; / = no result shown. Sampled rows, rich in hits. Any-hit rate of the full collection: about 4%.

SMILES	NR3A LBD binder	Arrestin-AP2 inh	H9c2 protect	hiPSC survival	SENP1 FRET inh	FAS-TE inh
Cc1ccc(CCNC(=O)C2CCC(CNc3c(N4CCCC4)c(=O)c3=O)CC2)cc1 (configuration not stated)	17	.	.	.	.	.
CCn1nc(C(=O)Nc2nc(-c3ccccn3)cs2)c2ccccc2c1=O	.	.	79	.	.	.
CCSc1nsc(NC(=O)Nc2cccc(OC)c2)n1	16	.	.	.	.	.
S=C(Nc1ccc(Oc2ccc(NC(=S)NC3CCCCC3)cc2)cc1)NC1CCCCC1	32	/	.	.	.	.
N/C(=N\OC(=O)c1ccccc1Br)c1ccc([N+](=O)[O-])cc1	11	.	.	.	.	.
COc1ccc(Cl)cc1Nc1nc(N)c2ccccc2n1	16	.	.	.	.	.
O=C(Nc1cccc(Cl)c1)C1=Cc2cc(Cl)ccc2OC1	20.4	.	.	.	.	.
COc1ccc(NC(=O)C2Cc3c(-c4ccc5c(c4)OCO5)ccnc3O2)cc1 (configuration not stated)	/	/	.	.	.	.
O=C(NC1CCCCC1)c1[nH]c(C(F)(F)F)nc1-c1ccccc1	/	/	.	.	.	.
CCCCCn1c(=O)[nH]c2cc(C(=O)NCCc3ccc(OC)c(OC)c3)ccc2c1=O	.	.	.	.	.	.
Cc1cccc(CNC(=O)C2CCC(=O)N(CCCc3ccccc3)C2)c1 (configuration not stated)	/	/	.	.	.	.
CS(=O)(=O)Nc1ccc(C2=NN(C(=O)c3ccco3)C(c3ccccc3)C2)cc1 (configuration not stated)	12	.	.	.	.	.
c1ccc(-c2cc3ccccc3[nH]2)cc1	.	.	.	.	.	.
CCOc1ccccc1C(=O)Nc1ccsc1C(=O)OC	14	.	.	.	.	.
CCC(O)(Cc1ccccn1)Cc1ccccn1	.	.	.	.	.	.
Cc1c(C(=O)N/N=C/c2ccc(O)c(Br)c2)sc(N)c1C#N	14	.	70	.	.	.
Nc1c(C(=O)Nc2ccc(S(=O)(=O)N3CCCC3)cc2)sc2nc3ccc(OC(F)(F)F)cc3cc12	22	.	.	.	.	.
COc1ccc(S(=O)(=O)N2C[C@@H](O)COC[C@@H]3O[C@H](CC(=O)NCCCN4CCOCC4)CC[C@H]32)cc1	/	/	/	/	.	/
COc1cc(C2c3c(-c4cc(C)cc(C)c4O)n[nH]c3C(=O)N2CCCO)cc(OC)c1OC (configuration not stated)	345.4	.	.	.	.	.
CCOC(=O)c1sc2nc(OCc3cccnc3)cc(C)c2c1N	/	/	/	.	.	.
COC(=O)C(C(=O)OC)c1ccccc1NS(=O)(=O)c1c(C)cc(C)cc1C	/	/	/	/	.	/
Cc1cc(C)c(S(=O)(=O)N2CCN(C(=O)c3ccc(-n4nc(C)c(Cl)c4C)cc3)CC2)c(C)c1	.	.	.	.	.	.
COc1ccc(OC)c(/C=N/n2c(-c3n[nH]c4c3CCC4)n[nH]c2=S)c1	13.9	.	.	.	.	.
COc1ccc(C)cc1Nc1n[n+](-c2ccccc2)c(-c2cc([N+](=O)[O-])cc(OC)c2O)s1	.	.	.	.	43.3	.
O=C(/C=C/c1cccc([N+](=O)[O-])c1)NCc1ccccc1	.	.	.	.	.	.
SMILES	NR3A LBD binder	Arrestin-AP2 inh	H9c2 protect	hiPSC survival	SENP1 FRET inh	FAS-TE inh
CCN1C(=O)/C(=C/c2nc3ccccc3c(=O)[nH]2)c2ccccc21	.	.	78	.	.	.
CCc1nc2ccc(C(=O)NCCOc3ccc(OC)cc3)cn2c1N(CC)CCOC	/	/	.	.	.	.
O=C(O)CCn1[nH]c(=O)c2ccccc2c1=O	.	.	.	.	.	.
CCO/N=C(\C)c1c(O)cc(C(C)C)n(-c2ccccc2)c1=O	.	.	.	.	.	.
O=C(Nc1ccc2c(c1)OCO2)c1ccccn1	.	.	.	.	.	.
OCCN1CCN(c2ncnc3c2ncn3[C@H]2CN(Cc3ccc(Cl)cc3)C[C@@H](CO)O2)CC1	/	/	.	.	.	.
Cc1cc(C)c2c(N)c(C(=O)N/N=C/c3cccnc3)sc2n1	.	.	66	.	.	.
CCCNC(=O)c1ccc2c(c1)S(=O)(=O)c1ccccc1C2=O	.	.	.	.	.	.
COc1ccc(/C=C2\C(=O)N(c3c(Cl)cc(Cl)cc3Cl)N=C2NC(=O)c2cccc([N+](=O)[O-])c2)cc1	12.9	.	.	.	.	.
O=C1NC(=Nc2ccc(O)cc2)S/C1=C/c1ccco1	13	.	.	.	.	.
CCOC1=C2[C@@H](CN(S(=O)(=O)c3ccc(C)cc3)[C@H]2c2cccc3ccccc23)[C@H]2C(=O)NC(=O)[C@H]2C1	/	/	.	.	.	.
N#C/C(=C/c1ccc(-c2ccc(S(N)(=O)=O)cc2)o1)C(=O)Nc1ccccc1	23	.	.	.	.	.
CS(=O)(=O)c1ccc2nc(NC(=O)Nc3cccc(Cl)c3)sc2c1	22	.	.	.	.	.
COc1ccc(C2CC(c3ccccc3)=NN2c2ccc(N)cc2)cc1 (configuration not stated)	.	.	.	.	.	.
CCNS(=O)(=O)c1ccc(NC(=O)Nc2cc(C)ccc2OC)cc1	20	.	.	.	.	.
CCOc1ccc(C2Nc3ccc4ccccc4c3-c3c2c(=O)oc2ccccc32)cc1 (configuration not stated)	14.1	.	.	.	.	.
CCOC(=O)C1(C)CCCN(C(=O)c2ccc(OC)cc2)C1 (configuration not stated)	/	/	.	.	.	.
CC(=O)N1CCc2c(sc(NC(=O)c3ccc(S(=O)(=O)N(C)CC4CCCO4)cc3)c2C(N)=O)C1 (configuration not stated)	/	/	.	.	.	.
Cc1ccc(NC(=O)Nc2nc3ccccc3s2)cc1NC(=O)Nc1nc2ccccc2s1	28	.	.	.	.	.
COC(=O)Sc1nc(N2CCOCC2)c2c(c1C#N)CC(C)(C)OC2	.	.	55	.	.	.
CCc1[nH]c(=O)c(C#N)c2c1CSC(C)(C)C2	13	.	.	.	.	.
COC(=O)c1ccc2nc(-c3ccc(OC)c(OC)c3)c(Cc3cccc(F)c3)n2c1	/	/	/	.	.	.
CC1(C)CC2CC(C)(CN2S(=O)(=O)c2ccc(C(=O)Nc3cccc(S(=O)(=O)N4CCOCC4)c3)cc2)C1 (configuration not stated)	.	.	.	.	.	.
C/C(=N\NC(=O)c1ccc(O)cc1)c1ccc(N2CCOCC2)cc1	.	.	.	.	.	.
O=S(=O)(c1ccc(-c2csc(Nc3ccc(Br)cc3)n2)cc1)N1CCCC1	25	.	.	.	.	.
Cc1ccc(N=C2NC(=O)/C(=C/c3cn(C)c4ccccc34)S2)cc1C	32	.	.	.	.	.
COc1ccc(OC)c(-c2cn(S(=O)(=O)c3ccccc3)nc2N)c1	17	.	.	.	.	.
